The data set in a line: Toxicity liver stage against HepG2, at 10uM. It is filed as cell-based. Further details: test concentration 10 uM, cell line HepG2-A16-CD81EGFP. The following applies: human, HepG2-A16-CD81EGFP cells; read-out: INHIBITION
The method, boiled down: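 Uninfected HepG2-A16-CD81EGFP cells, 3 × 10^3 per well, 1536-well, plated on prespotted compound at 10 μM final, parasite-free screening media added to match infected plates; puromycin 10 μM positive, DMSO 0.5% negative; run in parallel with 48 h PbLuc assay at 37 °C, 5% CO2; viability by CellTiter-Glo luminescence, normalized to controls.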
As to `CS(=O)(=O)Cc1ccc(C(=O)N2CCCC(n3cncn3)C2)o1` (stereo unspecified), the cytotoxicity at 10 µM was -9%.
Under `Cc1cccc(-c2cc(C(=O)O)sn2)c1` stands -0.475%.
As for `Cc1nn(C)c(C)c1OCC(=O)N1CCC(O)(C(F)(F)F)CC1`, the cytotoxicity at 10 µM is -5.09%.
In the case of `Cc1ccc2nc(C)c(C)c(C(=O)N3CCS(=O)(=O)CC3)c2c1`, the cytotoxicity at 10 µM came out at 3.24%.
Under `COCCNC(=O)NCCc1ccn(-c2ccccc2)n1` stands -0.0722%; under `O=S(=O)(NCCCn1ccc2ccccc21)N1CCCCC1`, 12.8%.
Consider `CCc1nnc2n1CCN(Cc1csc(NC(C)=O)n1)C2`, for which the cytotoxicity at 10 µM was -1.45%.
Under `COc1cccc(COCC(=O)N2CCN(CC(C)(C)O)CC2)c1` stands -5.64%; under `CN1CCN(Cc2ccsc2)Cc2cccnc21`, -77.9%; under `CCn1cc(S(=O)(=O)NC(=O)CCc2c[nH]c3ccccc23)cn1`, -11.3%.
As for `CC(=O)N1CCC1c1nc(-c2ccc(C)s2)no1` (stereo unspecified), the cytotoxicity at 10 µM was -1.78%.
Take `COc1cc(C)c(C(C)Nc2ncc(C(N)=O)cc2Cl)cc1OC` (stereo unspecified): the cytotoxicity at 10 µM is 2.76%.
For the molecule `O=C(NCCSCc1ccco1)c1ccc(N2CCOCC2)cc1`, the cytotoxicity at 10 µM is -0.971%.
Under `Cc1ccc(NCc2cn3c(n2)CN(Cc2ccoc2)CC3)nn1` stands 9.43%; under `CC(c1ccco1)N(C)Cc1cccc(C(=O)Nc2nccn2C)c1` (stereo unspecified), -7.33%.
Under `NC1CCC(CN2CCCn3nc(CNC(=O)C4CCC4)cc3C2)CC1` (stereo unspecified) stands 4.03%.
Under `CC(C)CC(=O)N1CCc2ccc(S(=O)(=O)N3CCN(C)CC3)cc2C1` stands -15.3%.
Consider `Cc1cc(C)n(C2CN(c3ncnc4[nH]ccc34)C2)n1`, for which the cytotoxicity at 10 µM is 6.59%.
On to `O=C(Cn1nc(C(F)(F)F)c(Br)c1C1CC1)N1CCOCC1`, for which the cytotoxicity at 10 µM is -0.614%.
Under `CSc1ncccc1C(=O)N1CCCC1c1ccc(C(=O)N(C)C)s1` (stereo unspecified) stands 6.45%.
Under `CC(C)c1cc2c(O)nc(CSCC(=O)NCc3ccccn3)nc2s1` stands -5.29%; under `CC(C)(C)OC(=O)NCC1CCCCN1Cc1cccnc1` (stereo unspecified), -0.502%.
Under `FC(F)(F)c1ccnc(N2CCCOCC2)c1` stands -1.41%; under `CCOC(=O)c1n[nH]cc1CN1CCCC(N(C)Cc2ccccc2)C1` (stereo unspecified), -1.44%; under `Nc1cc2c(nn1)CCN(C(=O)CCCC1CCCCC1)C2`, -0.0113%.
As for `O=C(CCc1cnn(-c2ccccc2)c1)N1CCCC(n2cccn2)C1` (stereo unspecified), the cytotoxicity at 10 µM stood at 2.1%.
Under `CC(C)Nc1ncnc2c1CCN(C(=O)Cc1cccs1)CC2` stands -80.9%; under `CC1=N[C@@]2(CC[C@@H]3CN(CC(=O)N(C)C)C[C@@H]32)C(=O)N1CC(C)C`, 9.66%; under `Cc1ccc(S(=O)(=O)NCCCN2CCC(O)CC2)cc1Cl`, 8.68%.
Under `CN1CC2(CCN(Cc3ncc[nH]3)CC2)CC1=O` stands -1.52%; under `Cc1nn(C)cc1-c1cc(C(F)F)nc(NC2CCCCC2)n1`, 1.84%.
Regarding `O=C(N1CCCC1)C1(Cc2ccc(-c3cccs3)cc2)CCNC1` (stereo unspecified), the cytotoxicity at 10 µM was -1.75%.
Turning to `O=C1CSC(c2cccs2)c2cnn(C3CCCC3)c2N1` (stereo unspecified), the cytotoxicity at 10 µM was found to be 5.99%.
Under `CCNc1cc(N2CCN(C(=O)c3ccc(OC)cc3)CC2)nc(C)n1` stands -3.45%; under `CS(=O)(=O)N1CCCC(c2cncc(Nc3ccccn3)n2)C1` (stereo unspecified), 0.609%.
Under `O=C(NCC1(c2ccc(F)cc2)CCC1)N1CCC2(CCOCC2)C1` stands 3.73%.
Under `CC(C)(CNC(=O)Nc1cccc(-c2nccs2)c1)C(N)=O` stands -10%; under `O=C(C1CCCO1)N1CCCn2c(nnc2Cn2cccn2)C1` (stereo unspecified), 16.6%.
With `Cc1ccc(S(=O)(=O)N2C[C@H]3C[C@H](NC(=O)c4ccnn4C)[C@H]3C2)cc1`, the cytotoxicity at 10 µM worked out at 85.2%.
For the molecule `Cc1[nH]c2c(F)cccc2c1CC(=O)NCc1csc(N(C)C)n1`, the cytotoxicity at 10 µM was -1.43%.
Consider `Cc1cccc(-c2nc(C)nn2CC(=O)NC(C)C)c1`, for which the cytotoxicity at 10 µM was determined as 8.22%.
Take `c1cc(CN2CCC3(CC2)CC(N2CCCC2)CO3)co1` (stereo unspecified): the cytotoxicity at 10 µM came out at 2.38%.
Take `Cc1nnc2n1CCN(C(=O)CN1C(=O)CCCc3ccccc31)C2`: the cytotoxicity at 10 µM was -11.4%.
Under `CCCC(=O)N1CCC(c2ncc3c(n2)CCNC3)CC1` stands -23.1%; under `COCCOc1ccc(CNc2cnc3ccccc3n2)cn1`, 8.15%; under `O=C(c1cnccn1)N1CCC2(CC1)CC(Oc1ccccc1)CO2` (stereo unspecified), 2.74%.
Under `CCOCC(=O)Nc1cc(-n2nnnc2C2CC2)ccc1F` stands -4.28%; under `O=C1CC(N(C(=O)c2ccc3c(c2)CCC3)C2CC2)C(=O)N1` (stereo unspecified), -1.99%.
As to `Cc1cc(-n2c(C)cn(CN(C)Cc3ccccc3)c2=O)no1`, the cytotoxicity at 10 µM was found to be 10.3%.
Under `c1ccc(Oc2ccc(CNCC3CNc4ccnn4C3)cn2)cc1` (stereo unspecified) stands -15.6%; under `Cc1ccc(CN(Cc2ccccn2)C2CC(C)(C)NC(C)(C)C2)s1`, 2.7%.
For the molecule `Cc1cc(C)n(CC2CCCN2C(=O)Cc2c(C)nc(C)[nH]c2=O)n1` (stereo unspecified), the cytotoxicity at 10 µM was -12.8%.
Under `Cc1ccccc1N1CCCN(C(=O)CCCn2ccnc2C)CC1` stands -3.3%; under `CCOc1ccc(NC(=O)Nc2cnc(N3CCOCC3)nc2)cc1`, -11.4%.
Under `COCCOC1CCN(C(=O)NCc2cc(C)oc2C)CC1` stands -4.23%; under `CCn1nc(C)c2c1cnn2CC(=O)NC(C)c1cccc(OC)c1` (stereo unspecified), 25.8%.
Consider `COc1ccc(N2CCN(C(=O)C(C)n3cc(Br)cn3)CC2)cc1` (stereo unspecified), for which the cytotoxicity at 10 µM was found to be 11.4%.
Under `Cc1ccc(CSc2nc(N)cc(NCCS(=O)(=O)N(C)C)n2)cc1` stands 0.479%; under `COc1ccc(-c2nnc([C@H]3CCN(CC4CC4)C3)o2)cc1`, -4.6%; under `CSc1nnc(C2CCN(C(=O)N3CCCC3)CC2)n1C(C)C`, 8.54%.
For the molecule `c1ccc(CCN2CCN(c3ccc4nncn4n3)CC2)cc1`, the cytotoxicity at 10 µM is -11.7%.
With `CC(C)c1ncc(Cl)c(C(=O)N2CCN(C3CC3)CC2)n1`, the cytotoxicity at 10 µM was 3.78%.
For the molecule `O=C(c1ccnnc1)N1C[C@H]2CCC[C@@H](OCc3cccnc3)[C@@H]2C1`, the cytotoxicity at 10 µM came to 5.19%.
Under `CCC(NC(=O)c1cnc(N(C)C)nc1C)c1ccncc1` (stereo unspecified) stands -2.9%; under `CCOC(C)c1nc(CN2CCN(Cc3cccnc3)CC2)cs1` (stereo unspecified), 3.59%.
Under `Cc1nc(CN(Cc2cccnc2)Cc2ccsc2)c[nH]1` stands 0.935%; under `O=C([C@@H]1CSCN1)N1CC2(CCNCC2)c2cc(Cl)ccc21`, 4.33%.
For the molecule `COc1ccc2c(c1)[nH]c1c(N(C)CC3OCCO3)ncnc12`, the cytotoxicity at 10 µM is 18.2%.
Under `CC(C)n1c(=O)c2ccccc2n(CCN(C)C)c1=O` stands 0.616%.
Under `CCCNC(=O)CCc1ccnc2ccccc12` stands 5.25%; under `COCCN1CCC2(CC1)COc1ccccc1S(=O)(=O)N(C)C2`, -1.28%.
Under `COCCN1CC2(CCCN(C(=O)CCCc3cccs3)C2)CCC1=O` (stereo unspecified) stands -8.5%; under `Cc1nc(C(=O)N(C)C2CC(=O)N(Cc3ccccc3)C2=O)cs1` (stereo unspecified), 0.423%; under `C[S+]([O-])c1nncn1CC(=O)c1ccc(Br)cc1` (stereo unspecified), 0%.
Turning to `CN(Cc1nnc(C2CC2)n1C)C1CCN(Cc2ccncc2)C1` (stereo unspecified), the cytotoxicity at 10 µM is -10.3%.
Under `Cc1cccc(C(=O)N2CCCCC2c2nc(C)cs2)n1` (stereo unspecified) stands -7.26%; under `O=C([C@H]1C[C@H]2OCC[C@H]2N(Cc2ccco2)C1)N1CCCO1`, 8.73%.
On to `CCSCCC(C)N(C)C(=O)c1ccc2nncn2c1` (stereo unspecified), for which the cytotoxicity at 10 µM is -5.4%.
Under `O=C(NCc1ccccc1)N1CCC2(CC(=O)N(c3ccccc3)C2)C1` (stereo unspecified) stands 2.61%.
With `COCCN1C[C@@H]2CC[C@H]1CN(C(=O)CCc1n[nH]c(C)c1C)C2`, the cytotoxicity at 10 µM was -8.92%.
In the case of `CCn1ccc(NC(=O)CN2C(=O)CC(C)(C)c3ccccc32)n1`, the cytotoxicity at 10 µM was -5.01%.
As for `O=C(Nc1ccc(F)cc1)N1CCC(CO)(Nc2ccccc2)CC1`, the cytotoxicity at 10 µM stood at 2.94%.
As for `COCCNC(=O)[C@@H]1C[C@H]2[C@H](CCN2c2cc(OC)ncn2)O1`, the cytotoxicity at 10 µM was found to be 8.56%.
Under `COc1ccc2nnc(CCCC(=O)NCc3ccccc3F)n2n1` stands -0.524%; under `CN(C)c1nc(NCCc2ccccn2)ncc1F`, -4.84%.
Under `CCOc1ccc(NC(=O)N2CCNC(=O)C2)c(C(F)(F)F)c1` stands 7.09%; under `N#Cc1ccccc1CN1C[C@H]2CC[C@@H](C1)N(CC1CCC1)C2=O`, 0.258%; under `c1cc(N2CCC(c3nnc(Cn4ccnc4)n3C3CC3)CC2)ccn1`, -4.31%.
On to `Cc1ncsc1C(=O)N1CCN(Cc2cscn2)CC1`, for which the cytotoxicity at 10 µM is -2.65%.
Under `Cc1ccnc(NC(=O)CCc2cnn(C)c2C)c1` stands 0.107%; under `Cc1ncc(CN2CCN(C(=O)N(C)C)[C@@H]3CS(=O)(=O)C[C@@H]32)cn1`, 7.86%.
Regarding `Cn1cc(C(=O)NC[C@H]2OC[C@@H]3CCN(C4CCOCC4)C[C@@H]32)cn1`, the cytotoxicity at 10 µM is 8.01%.
Under `Cn1cc(NC(=O)CCc2ccsc2)ccc1=O` stands -2.9%; under `COCCC(C)NS(=O)(=O)c1ccc(C)c(N(C)C)c1` (stereo unspecified), -0.2%.
Under `CNC(=O)c1ccc(CN(C(=O)c2scnc2C)C2CC2)cc1` stands -3.09%; under `NC(=O)CN1CCCC(CCCc2ccccn2)(C(N)=O)C1` (stereo unspecified), -23.5%.
